A selection: hits, their analogues and other compounds. The true share with any hit is near 6%.
PostGolgi ctrl: yeast control strain growth, post-Golgi counter-screen; efflux-deficient yeast background strain, growth absorbance A615, 16 h; inhibition, % at 10 µM; 5% of 98,000 active
PostGolgi yeast: growth inhibition of a yeast mutant, post-Golgi transport screen; 0.9% of 98,000 active; AID 739; post-Golgi transport phenotypic cell assay; inhibition, % at 10 µM;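 also: yeast cells grown in 1536-well plates; yeast grown about 18 h at 30C before absorbance read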
Ecoli WT expand: growth inhibitors of E. coli BW25113 wild type | growth inhibition, % at 100 µM | 0.15% of 98,000 active | AID 710 | OD600 absorbance;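 active = growth inhibition above about 50% at one test dose, limit read from the data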;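 also: growth measured after 20 h incubation at 37 °C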
tolC growth inh: growth inhibitors of E. coli BW25113 tolC mutant; OD615; growth inhibition, % at 10 µM (by protocol); 2.2% of 65,000 active;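 active = growth inhibition at or above a cutoff equal to the mean over every tested compound plus 3 SD, cut at about 60% in these data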;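 also: growth measured after 20 h incubation at 37 °C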
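Test system: tolC-deleted E. coli BW25113 | Medium: LB with kanamycin 50 µg/mL | Compound dosing: Single concentration, 10 µM final per compound | Schedule: 37 °C, 20 h exposure | Measured by: OD at 615 nm | Evaluation: Percent growth inhibition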
EphB4 ephrin blk: blocks human EphB4 binding to ephrin-B2; P54760; EphB4 LBD / TNYL-RAW-Alexa532 peptide, fluorescence polarization; inhibition, % at 7 µM; 0.15% of 97,000 active; AID 720;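 active = inhibition above the screen-wide mean inhibition plus 3 SD, cut at about 15% in these data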
Target sequence (P54760 whole entry, looked up, the tested form may be a part): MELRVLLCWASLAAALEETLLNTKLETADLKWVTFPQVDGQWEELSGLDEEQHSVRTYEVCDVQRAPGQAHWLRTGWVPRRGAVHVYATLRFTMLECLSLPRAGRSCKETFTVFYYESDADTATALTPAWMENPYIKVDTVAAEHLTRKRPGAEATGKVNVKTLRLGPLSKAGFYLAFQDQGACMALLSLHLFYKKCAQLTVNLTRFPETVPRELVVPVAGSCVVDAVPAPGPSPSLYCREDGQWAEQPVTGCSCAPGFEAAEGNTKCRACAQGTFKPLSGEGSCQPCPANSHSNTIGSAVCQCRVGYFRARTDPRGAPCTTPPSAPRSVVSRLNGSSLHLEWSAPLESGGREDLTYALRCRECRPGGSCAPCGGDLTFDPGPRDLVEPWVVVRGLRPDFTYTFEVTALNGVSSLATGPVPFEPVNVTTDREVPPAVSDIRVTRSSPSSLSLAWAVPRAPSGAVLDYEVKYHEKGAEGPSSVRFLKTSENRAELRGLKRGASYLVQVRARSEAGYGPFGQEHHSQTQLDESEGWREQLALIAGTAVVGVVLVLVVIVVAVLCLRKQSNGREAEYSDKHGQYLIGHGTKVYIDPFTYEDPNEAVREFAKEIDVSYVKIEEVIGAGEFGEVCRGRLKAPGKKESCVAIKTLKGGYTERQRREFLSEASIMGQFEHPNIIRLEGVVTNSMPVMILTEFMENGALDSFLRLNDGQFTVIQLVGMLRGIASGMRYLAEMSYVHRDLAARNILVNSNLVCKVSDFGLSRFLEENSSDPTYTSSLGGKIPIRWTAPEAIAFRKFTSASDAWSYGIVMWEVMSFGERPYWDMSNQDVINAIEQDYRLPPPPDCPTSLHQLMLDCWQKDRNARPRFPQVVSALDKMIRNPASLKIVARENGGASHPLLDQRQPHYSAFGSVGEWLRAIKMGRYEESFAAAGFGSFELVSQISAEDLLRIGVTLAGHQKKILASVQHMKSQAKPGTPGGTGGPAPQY
Numbers stand for hits. Rule as the data show it, unless noted: active = inhibition above about 30%; inactive = the rest.

How did COc1cccc(-c2cc(C(=O)N3CC4(C)CC3CC(C)(C)C4)no2)c1 (centres undefined) do in these assays?
PostGolgi ctrl: inactive; PostGolgi yeast: inactive; Ecoli WT expand: inactive; tolC growth inh: 80; EphB4 ephrin blk: inactive

What do the screens show for `COc1ccc(Nc2cccccc2=O)cc1`?
PostGolgi ctrl: inactive; PostGolgi yeast: inactive; Ecoli WT expand: inactive; tolC growth inh: inactive; EphB4 ephrin blk: inactive

What do the screens show for `CSCC[C@H](NC(=O)c1ccc(Cl)c(S(=O)(=O)N2CCCC2)c1)c1nc2ccccc2[nH]1`?
PostGolgi ctrl: inactive; PostGolgi yeast: inactive; Ecoli WT expand: inactive; EphB4 ephrin blk: inactive

How did COCCOC(=O)C1=C(C)N=C2SCCC(=O)N2C1c1cc(Br)ccc1OC (centres undefined) do in these assays?
tolC growth inh: inactive

How did CCN1CCN(CC(=O)Nc2cccc(C)c2C)C(=O)C1=O do in these assays?
PostGolgi ctrl: inactive; PostGolgi yeast: inactive; Ecoli WT expand: inactive; tolC growth inh: inactive; EphB4 ephrin blk: inactive

Results for CCSc1nnc(NC(=O)c2ccc3c(c2)OCO3)s1 ?
PostGolgi ctrl: 40.6; PostGolgi yeast: inactive; Ecoli WT expand: inactive; tolC growth inh: inactive; EphB4 ephrin blk: inactive

Results for Cn1c(-c2ccc3c(c2)OCO3)cnc1NCc1ccccc1 ?
PostGolgi ctrl: inactive; PostGolgi yeast: inactive; Ecoli WT expand: inactive; tolC growth inh: inactive; EphB4 ephrin blk: inactive

What do the screens show for `CC1CC(C)(C)N2C(=O)C3(Nc4ccccc4S3)c3cccc1c32` (centres undefined)?
PostGolgi ctrl: 44.5; PostGolgi yeast: inactive; Ecoli WT expand: inactive; EphB4 ephrin blk: inactive

Results for CCOC(=O)c1c(C)oc2c1c(C(c1cccnc1)N1CCN(C)CC1)c(O)c1ccccc12 (centres undefined) ?
tolC growth inh: inactive

Results for CC(C)C(=O)NC(c1ccco1)c1ccc2cccnc2c1O (centres undefined) ?
PostGolgi ctrl: 32; PostGolgi yeast: inactive; Ecoli WT expand: inactive; tolC growth inh: inactive; EphB4 ephrin blk: inactive

What do the screens show for `CC(C)CN1C(=O)c2ccccc2C1(O)Cc1ccccc1` (centres undefined)?
EphB4 ephrin blk: inactive

Results for O=C(CSc1nc2ccccc2o1)N1CCN(C(=O)c2ccco2)CC1 ?
PostGolgi ctrl: inactive; PostGolgi yeast: inactive; Ecoli WT expand: inactive; tolC growth inh: inactive; EphB4 ephrin blk: inactive

Results for CCOC(=O)Cc1cn2c(=O)cc(CSCC(=O)Nc3ccc(C)c(C)c3)nc2s1 ?
PostGolgi ctrl: inactive; PostGolgi yeast: inactive; Ecoli WT expand: inactive; tolC growth inh: inactive

How did CCOc1cc(C)nc(NCc2ccccc2)n1 do in these assays?
PostGolgi ctrl: inactive; PostGolgi yeast: inactive; Ecoli WT expand: inactive; EphB4 ephrin blk: inactive

Results for Cc1cc(N2CCN(C(=O)c3ccco3)CC2)n2nc(-c3cccc(F)c3)cc2n1 ?
PostGolgi ctrl: 47; PostGolgi yeast: inactive; Ecoli WT expand: inactive; tolC growth inh: inactive; EphB4 ephrin blk: inactive

What do the screens show for `COCCn1c(=O)[nH]c2cc(C(=O)NCCc3ccc(OC)c(OC)c3)ccc2c1=O`?
PostGolgi ctrl: 34; PostGolgi yeast: inactive; Ecoli WT expand: inactive; tolC growth inh: inactive; EphB4 ephrin blk: inactive

What do the screens show for `O=C(O)C1C2CCC(O2)C1C(=O)NCCC1=CCCCC1` (centres undefined)?
PostGolgi ctrl: 30; PostGolgi yeast: inactive; Ecoli WT expand: inactive; tolC growth inh: inactive; EphB4 ephrin blk: inactive

How did CCOC(=O)c1c(C(C)(C)C)oc2ccc(O)cc12 do in these assays?
PostGolgi ctrl: 52; PostGolgi yeast: inactive; Ecoli WT expand: inactive; EphB4 ephrin blk: inactive

Results for CCn1cc(S(=O)(=O)CC(=O)NC2CCCCC2)c2ccccc21 ?
PostGolgi ctrl: 41.5; PostGolgi yeast: inactive; Ecoli WT expand: inactive; tolC growth inh: inactive; EphB4 ephrin blk: inactive

Results for CCc1nc2c(sc3nc(N4CCOCC4)c4c(c32)CC(C)(C)OC4)c(=O)o1 ?
tolC growth inh: inactive

How did O=C(Nc1ccccc1N1CCCCC1)c1ccccc1F do in these assays?
PostGolgi ctrl: 34; PostGolgi yeast: inactive; Ecoli WT expand: inactive; tolC growth inh: 88; EphB4 ephrin blk: inactive

How did CC12CCC(C(=O)N(Cc3ccccc3)Cc3ccccc3)(OC1=O)C2(C)C (centres undefined) do in these assays?
PostGolgi ctrl: 38; PostGolgi yeast: inactive; Ecoli WT expand: inactive; EphB4 ephrin blk: inactive

How did O=C(c1ccc2c(c1)N(Cc1ccccc1)CCS2)N1CCCCC1 do in these assays?
PostGolgi ctrl: 43; PostGolgi yeast: inactive; Ecoli WT expand: inactive; EphB4 ephrin blk: inactive

What do the screens show for `OC(CN(c1ccccc1)c1ccccc1)Cn1cnc2ccccc21` (centres undefined)?
PostGolgi ctrl: 32; PostGolgi yeast: inactive; Ecoli WT expand: inactive; tolC growth inh: inactive; EphB4 ephrin blk: inactive

Results for CC(C)OC(=O)c1c(N)n(CCCN2CCOCC2)c2nc3ccccc3nc12 ?
PostGolgi ctrl: inactive; PostGolgi yeast: inactive; Ecoli WT expand: inactive; EphB4 ephrin blk: inactive

Screens: PubChem, several laboratories
